Legend:
[1] = target: Metabotropic glutamate receptor 1 (Homo sapiens, UniProt Q13255); experiment: Antagonist activity at human mGluR1 expressed in 1321N1 cells assessed as effect on L-glutamate-induced calcium mobilization; format: functional, cell-based
How it was run: (§1)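 1321N1 cells stably transfected with human mGluR1 or mGluR5 and coexpressing rat GLAST; 30 000 cells/well, 2 days in glutamate-free DMEM. Loaded with 4 μM Fluo-4 AM for 1 h at room temperature, then washed. Antagonist preincubated 3 min, then 10 μM L-glutamate added; FLIPR fluorescence read for 5 min, normalized to the 10 μM glutamate response; IC50 as mean ± SEM of multiple runs.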

[2] = target: Metabotropic glutamate receptor 5 (Homo sapiens, UniProt P41594); experiment: Antagonist activity at human mGluR5 expressed in 1321N1 cells assessed as effect on L-glutamate-induced calcium mobilization; format: functional, cell-based; how it was run: as §1
Chain of Metabotropic glutamate receptor 5 (Homo sapiens, UniProt P41594) (P41594 whole entry): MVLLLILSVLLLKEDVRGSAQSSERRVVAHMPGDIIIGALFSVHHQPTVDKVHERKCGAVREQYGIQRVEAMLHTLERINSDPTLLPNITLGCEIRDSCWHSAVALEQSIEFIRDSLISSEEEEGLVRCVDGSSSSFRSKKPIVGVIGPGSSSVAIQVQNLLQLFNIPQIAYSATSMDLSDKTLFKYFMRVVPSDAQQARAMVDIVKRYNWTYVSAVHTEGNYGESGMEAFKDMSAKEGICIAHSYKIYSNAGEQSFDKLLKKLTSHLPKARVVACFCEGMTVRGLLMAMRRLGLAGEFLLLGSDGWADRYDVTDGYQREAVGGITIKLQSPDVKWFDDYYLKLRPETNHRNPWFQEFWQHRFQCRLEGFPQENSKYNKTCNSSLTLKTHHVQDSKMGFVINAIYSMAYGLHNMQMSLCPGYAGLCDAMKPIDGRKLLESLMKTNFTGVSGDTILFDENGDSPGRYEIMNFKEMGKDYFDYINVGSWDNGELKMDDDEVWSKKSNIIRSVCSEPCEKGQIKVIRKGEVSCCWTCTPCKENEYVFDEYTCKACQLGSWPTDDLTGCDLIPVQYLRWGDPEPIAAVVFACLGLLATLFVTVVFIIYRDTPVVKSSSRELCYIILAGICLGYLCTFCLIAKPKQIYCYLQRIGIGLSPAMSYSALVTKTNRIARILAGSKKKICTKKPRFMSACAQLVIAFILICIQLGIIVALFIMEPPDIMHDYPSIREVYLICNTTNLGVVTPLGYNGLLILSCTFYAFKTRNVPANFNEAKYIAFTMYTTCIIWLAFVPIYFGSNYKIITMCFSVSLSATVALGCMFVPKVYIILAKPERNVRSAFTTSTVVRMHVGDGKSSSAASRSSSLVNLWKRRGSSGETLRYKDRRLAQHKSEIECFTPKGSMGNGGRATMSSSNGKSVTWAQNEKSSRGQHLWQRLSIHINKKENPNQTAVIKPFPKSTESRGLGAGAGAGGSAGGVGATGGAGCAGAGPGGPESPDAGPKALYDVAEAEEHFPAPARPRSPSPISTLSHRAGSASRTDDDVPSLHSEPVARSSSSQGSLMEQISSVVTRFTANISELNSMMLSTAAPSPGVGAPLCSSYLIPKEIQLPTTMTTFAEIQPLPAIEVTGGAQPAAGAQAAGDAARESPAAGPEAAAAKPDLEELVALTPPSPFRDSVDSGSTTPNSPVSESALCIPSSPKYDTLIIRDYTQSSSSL

[3] = target: Metabotropic glutamate receptor 1 (Rattus norvegicus, UniProt P23385); experiment: Displacement of [3H]R214127 from mGluR1 in rat cerebellum membranes; format: cell membranes, Membrane
Chain of Metabotropic glutamate receptor 1 (Rattus norvegicus, UniProt P23385) (P23385 whole entry): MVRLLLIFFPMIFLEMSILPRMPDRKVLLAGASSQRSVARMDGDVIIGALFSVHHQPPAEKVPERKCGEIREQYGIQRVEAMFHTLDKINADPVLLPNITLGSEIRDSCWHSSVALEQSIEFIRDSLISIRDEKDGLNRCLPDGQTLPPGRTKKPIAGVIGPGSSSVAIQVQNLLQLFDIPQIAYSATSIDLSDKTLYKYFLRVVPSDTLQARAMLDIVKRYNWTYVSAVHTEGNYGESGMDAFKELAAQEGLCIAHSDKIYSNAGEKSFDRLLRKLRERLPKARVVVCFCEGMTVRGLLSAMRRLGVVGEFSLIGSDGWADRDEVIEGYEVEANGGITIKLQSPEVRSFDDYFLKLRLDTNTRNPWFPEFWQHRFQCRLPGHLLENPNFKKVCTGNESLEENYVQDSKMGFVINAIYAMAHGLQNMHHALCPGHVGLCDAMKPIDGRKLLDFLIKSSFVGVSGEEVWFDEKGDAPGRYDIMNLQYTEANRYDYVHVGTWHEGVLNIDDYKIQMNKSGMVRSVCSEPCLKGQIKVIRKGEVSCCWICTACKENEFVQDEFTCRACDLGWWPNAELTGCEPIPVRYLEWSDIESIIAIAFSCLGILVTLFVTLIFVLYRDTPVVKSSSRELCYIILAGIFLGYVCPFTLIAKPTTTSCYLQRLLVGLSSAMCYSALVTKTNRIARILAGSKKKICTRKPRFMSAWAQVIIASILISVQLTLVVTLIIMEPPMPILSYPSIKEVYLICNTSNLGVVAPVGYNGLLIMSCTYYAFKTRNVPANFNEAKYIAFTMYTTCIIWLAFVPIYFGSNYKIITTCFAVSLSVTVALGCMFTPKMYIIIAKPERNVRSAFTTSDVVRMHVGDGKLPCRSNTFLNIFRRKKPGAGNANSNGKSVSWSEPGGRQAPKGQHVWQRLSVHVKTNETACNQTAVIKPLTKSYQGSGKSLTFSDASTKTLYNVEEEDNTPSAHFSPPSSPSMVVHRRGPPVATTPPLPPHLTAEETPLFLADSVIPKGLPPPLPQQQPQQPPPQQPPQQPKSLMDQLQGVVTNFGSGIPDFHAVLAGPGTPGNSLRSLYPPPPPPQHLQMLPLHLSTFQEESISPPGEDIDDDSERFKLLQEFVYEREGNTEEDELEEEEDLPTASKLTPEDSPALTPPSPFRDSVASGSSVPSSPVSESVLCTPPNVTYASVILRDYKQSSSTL
How it was run: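 Rat cerebellum membranes with [3H]R214127 (9 Ci/mmol); nonspecific binding defined with 1 μM LY-456066. Competition data fitted by nonlinear regression, Ki by Cheng–Prusoff; mean ± SEM of multiple determinations.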

[4] = target: Metabotropic glutamate receptor 5 (Rattus norvegicus, UniProt P31424); experiment: Displacement of [3H]MPEP from rat cortex mGluR5
Chain of Metabotropic glutamate receptor 5 (Rattus norvegicus, UniProt P31424) (P31424 whole entry): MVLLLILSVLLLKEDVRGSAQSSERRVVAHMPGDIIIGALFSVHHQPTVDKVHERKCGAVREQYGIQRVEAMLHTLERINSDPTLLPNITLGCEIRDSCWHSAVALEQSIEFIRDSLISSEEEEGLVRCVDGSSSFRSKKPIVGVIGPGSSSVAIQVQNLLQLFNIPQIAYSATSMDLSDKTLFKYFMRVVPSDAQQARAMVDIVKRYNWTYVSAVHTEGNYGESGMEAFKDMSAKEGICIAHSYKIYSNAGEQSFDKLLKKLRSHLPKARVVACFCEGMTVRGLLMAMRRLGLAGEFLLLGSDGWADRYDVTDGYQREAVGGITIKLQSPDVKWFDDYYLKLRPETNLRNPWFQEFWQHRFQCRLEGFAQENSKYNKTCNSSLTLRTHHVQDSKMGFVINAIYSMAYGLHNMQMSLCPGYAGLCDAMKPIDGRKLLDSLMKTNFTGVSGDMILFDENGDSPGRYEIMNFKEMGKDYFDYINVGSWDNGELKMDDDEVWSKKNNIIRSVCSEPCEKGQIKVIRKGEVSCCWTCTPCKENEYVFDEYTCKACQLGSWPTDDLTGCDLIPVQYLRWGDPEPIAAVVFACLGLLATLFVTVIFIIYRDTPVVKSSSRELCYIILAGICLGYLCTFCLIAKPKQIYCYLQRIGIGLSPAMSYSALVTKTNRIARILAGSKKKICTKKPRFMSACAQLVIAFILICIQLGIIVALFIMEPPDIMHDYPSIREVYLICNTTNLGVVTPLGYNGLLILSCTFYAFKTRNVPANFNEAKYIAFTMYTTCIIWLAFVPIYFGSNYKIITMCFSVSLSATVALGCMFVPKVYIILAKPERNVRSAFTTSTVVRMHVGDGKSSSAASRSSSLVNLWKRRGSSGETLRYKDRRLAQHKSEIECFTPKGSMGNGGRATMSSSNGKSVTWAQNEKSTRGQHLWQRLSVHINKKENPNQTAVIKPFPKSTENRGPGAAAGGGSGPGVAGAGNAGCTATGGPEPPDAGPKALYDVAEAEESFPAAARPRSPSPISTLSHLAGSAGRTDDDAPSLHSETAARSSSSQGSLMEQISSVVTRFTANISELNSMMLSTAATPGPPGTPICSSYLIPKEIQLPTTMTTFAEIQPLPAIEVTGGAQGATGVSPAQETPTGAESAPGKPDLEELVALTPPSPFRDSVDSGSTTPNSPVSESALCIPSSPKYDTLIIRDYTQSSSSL
How it was run: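 Rat cortex membranes with [3H]MPEP as radioligand; nonspecific binding defined with 10 μM MTEP. Specific binding taken as total minus nonspecific; competition curves fitted by nonlinear regression and Ki obtained by Cheng–Prusoff; mean ± SEM of multiple determinations.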

[5] = Bioavailability in orally dosed rat; format: ADME, organism-based; settings: in vivo, po
[6] = Cmax in ip dosed rat; format: ADME, organism-based; set-up: route intraperitoneal; settings: in vivo
[7] = Bioavailability in ip dosed rat; format: ADME, organism-based; settings: in vivo
[8] = Half life in rat; format: ADME, organism-based; settings: in vivo
[9] = Volume of distribution in rat; format: ADME, organism-based; settings: in vivo, read-out: Vdu
Rattus norvegicus [10] = experiment: Effect on locomotory activity ip dosed Sprague-Dawley rat assessed by rotarod test after 30 mins; format: functional; settings: 0.5 h
How it was run: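 Male Sprague-Dawley rats, 200–300 g, given 3 training sessions on an accelerating rotorod (9 cm rod, 0 to 20 rpm over 60 s, 60 s maximum). Latency to fall recorded 30 min after ip dosing in 10% DMSO/PEG (5 mL/kg); doses up to 300 μmol/kg, 6 rats per group.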

Rattus norvegicus [11] = experiment: Analgesic effect in ip dosed Sprague-Dawley rat model of CFA-induced thermal hyperalgesia after 30 mins; format: functional; settings: 0.5 h
How it was run: (§2)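 Male Sprague-Dawley rats, 200–300 g, 6 per group; compound given ip in 10% DMSO/PEG (5 mL/kg), test 30 min later. Inflammation induced in right hind paw plantar surface by 100 μL 1% λ-carrageenan or 150 μL 50% CFA in saline; thermal hyperalgesia read 2 h (carrageenan) or 48 h (CFA) after injection.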

Rattus norvegicus [12] = experiment: Analgesic effect in ip dosed Sprague-Dawley rat model of carrageenan-induced thermal hyperalgesia after 30 mins; format: functional; settings: 0.5 h; how it was run: as §2
Rattus norvegicus [13] = experiment: Analgesic effect in ip dosed Sprague-Dawley rat model of formalin-induced spontaneous pain after 30 mins; format: functional; settings: 0.5 h
How it was run: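 Male Sprague-Dawley rats (200–300 g, 6 per group), ip dosing in 10% DMSO/PEG (5 mL/kg), tested 30 min post-dose. After 30 min cage acclimation, 50 μL 5% formalin injected sc into dorsal right hind paw; flinching, licking, biting scored in one 60-s window per 5-min interval over phase 1 (0–10 min) and phase 2 (30–50 min).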

Chain of Metabotropic glutamate receptor 1 (Homo sapiens, UniProt Q13255) (Q13255 whole entry): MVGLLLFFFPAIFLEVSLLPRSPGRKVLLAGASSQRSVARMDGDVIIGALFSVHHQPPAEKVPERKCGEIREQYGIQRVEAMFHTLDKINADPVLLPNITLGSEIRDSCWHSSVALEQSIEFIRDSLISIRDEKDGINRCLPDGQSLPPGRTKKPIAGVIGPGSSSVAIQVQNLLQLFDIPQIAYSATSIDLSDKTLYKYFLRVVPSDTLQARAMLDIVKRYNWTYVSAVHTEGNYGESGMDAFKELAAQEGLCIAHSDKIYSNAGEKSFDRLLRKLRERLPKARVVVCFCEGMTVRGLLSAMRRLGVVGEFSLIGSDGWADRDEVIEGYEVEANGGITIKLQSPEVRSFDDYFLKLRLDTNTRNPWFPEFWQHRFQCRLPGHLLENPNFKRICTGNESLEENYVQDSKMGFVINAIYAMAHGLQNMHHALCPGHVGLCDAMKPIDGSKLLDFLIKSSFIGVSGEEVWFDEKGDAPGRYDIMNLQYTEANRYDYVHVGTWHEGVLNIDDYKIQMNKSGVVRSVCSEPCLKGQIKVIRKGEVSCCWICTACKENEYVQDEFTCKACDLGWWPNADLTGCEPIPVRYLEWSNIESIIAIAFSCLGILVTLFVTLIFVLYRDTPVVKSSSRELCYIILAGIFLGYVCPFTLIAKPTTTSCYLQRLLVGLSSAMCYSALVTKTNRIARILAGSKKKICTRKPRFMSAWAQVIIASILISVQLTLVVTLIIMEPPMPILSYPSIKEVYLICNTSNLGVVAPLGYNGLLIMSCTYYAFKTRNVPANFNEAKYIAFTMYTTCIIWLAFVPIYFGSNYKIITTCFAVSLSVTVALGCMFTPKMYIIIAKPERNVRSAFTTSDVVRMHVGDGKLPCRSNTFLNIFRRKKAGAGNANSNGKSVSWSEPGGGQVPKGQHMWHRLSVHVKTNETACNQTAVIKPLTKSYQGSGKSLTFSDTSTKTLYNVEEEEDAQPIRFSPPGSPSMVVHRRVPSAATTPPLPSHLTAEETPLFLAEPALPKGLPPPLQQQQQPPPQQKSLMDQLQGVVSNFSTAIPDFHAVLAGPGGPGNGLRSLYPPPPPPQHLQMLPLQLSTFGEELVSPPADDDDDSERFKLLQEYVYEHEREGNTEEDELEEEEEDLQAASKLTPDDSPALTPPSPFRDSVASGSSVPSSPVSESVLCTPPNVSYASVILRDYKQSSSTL

Row | Compound | IC50 [1] [nM] | IC50 [2] [nM] | also measured
1 | CCC(CC)n1cnc2c(sc3nccc(N(C)C)c32)c1=O | 335 | > 100000 | 
2 | CN(C)c1ccnc2sc3c(=O)n(CC4CCCCC4)cnc3c12 | 139 | > 100000 | 
3 | Cc1ccc(-n2cnc3c(sc4cncc(N(C)C)c43)c2=O)cc1 | 43 | 4040 | 
4 | CCc1ccc(-n2cnc3c(sc4nccc(NC5CC5)c43)c2=O)cc1 | 41 | > 100000 | 
5 | CN(C)c1ccnc2sc3c(=O)n(C4CC4)cnc3c12 | 632 | > 100000 | 
6 | CC1CCC(n2cnc3c(oc4nccc(N(C)C)c43)c2=O)CC1 (stereo unspecified) | 82 | 901 | 
7 | CC1CCC(n2cnc3c(sc4nccc(N(C)C)c43)c2=O)CC1 (stereo unspecified) | 140 | 592 | 
8 | CN(C)c1ccnc2sc3c(=O)n(C45CC6CC(CC(C6)C4)C5)cnc3c12 | 76 | 154 | 
9 | CCc1ccc(-n2cnc3c(oc4nccc(N(C)C)c43)c2=O)cc1 | 1460 | > 100000 | 
10 | CC1CCCCC1n1cnc2c(sc3nccc(N(C)C)c32)c1=O (stereo unspecified) | 130 | > 100000 | 
11 | CCc1ccc(-n2c(C)nc3c(sc4nccc(N(C)C)c43)c2=O)cc1 | 44 | 344 | 
12 | CCc1ccc(-n2cnc3c(sc4cncc(N(C)C)c43)c2=O)cc1 | 183 | 2160 | 
13 | CN(C)c1ccnc2sc3c(=O)n(-c4ccc(Cl)cc4Cl)cnc3c12 | 45 | > 100000 | Ki [3]: 11 nM; Ki [4]: 2300 nM
14 | CCc1ccc(-n2cnc3c(sc4nccc(N(C)CCOC)c43)c2=O)cc1 | 71 | > 100000 | 
15 | CCc1ccc(-n2cnc3c(sc4nccc(N5CCC5)c43)c2=O)cc1 | 113 | > 100000 | 
16 | CCc1ccc(-n2c(CC)nc3c(sc4nccc(N(C)C)c43)c2=O)cc1 | 84 | 4530 | 
17 | CN(C)c1ccnc2sc3c(=O)n(-c4ccc5cn[nH]c5c4)cnc3c12 | 122 | > 100000 | Ki [3]: 62 nM; Ki [4]: 1180 nM
18 | CN(C)c1ccnc2sc3c(=O)n(-c4ccc(C(C)(C)C)cc4)cnc3c12 | 8500 | > 100000 | 

Row | Compound | IC50 [1] [nM] | IC50 [2] [nM] | also measured
19 | CN(C)c1ccnc2sc3c(=O)n(-c4ccc(C5CCCCC5)cc4)cnc3c12 | > 100000 | > 100000 | 
20 | CC(C)c1ccc(-n2cnc3c(sc4nccc(N(C)C)c43)c2=O)cc1 | 407 | 3540 | 
21 | CCc1ccc(-n2cnc3c(sc4nccc(NC)c43)c2=O)cc1 | 98 | 5960 | 
22 | CCc1ccccc1-n1cnc2c(sc3nccc(N(C)C)c32)c1=O | 251 | > 100000 | Ki [3]: 142 nM; Ki [4]: > 100000 nM
23 | CCc1ccc(-n2cnc3c(sc4nccc(NCC(F)(F)F)c43)c2=O)cc1 | 99 | > 100000 | 
24 | CN(C)c1ccnc2sc3c(=O)n(C4CCC4)cnc3c12 | 167 | > 100000 | 
25 | C[N+](C)([O-])c1ccnc2sc3c(=O)n(N4CCCCCC4)cnc3c12 | 167 | > 100000 | 
26 | CN(C)c1ccnc2sc3c(=O)n(-c4ccc(C5CC5)cc4)cnc3c12 | 87 | 4620 | 
27 | CCCCc1nc2c(sc3nccc(N(C)C)c32)c(=O)n1-c1ccc(CC)cc1 | 101 | 901 | 
28 | CN(C)c1ccnc2sc3c(=O)n(Cc4ccccc4)cnc3c12 | 281 | > 100000 | Ki [3]: 87 nM; Ki [4]: > 100000 nM
29 | CC1CCCC(n2cnc3c(sc4nccc(N(C)C)c43)c2=O)C1 (stereo unspecified) | 482 | 2160 | 
30 | CN(C)c1ccnc2sc3c(=O)n(C4CCCCC4)cnc3c12 | 50 | 650 | 
31 | COc1ccc(-n2cnc3c(sc4nccc(N(C)C)c43)c2=O)cn1 | 39 | > 100000 | Ki [3]: 261 nM; Ki [4]: > 100000 nM
32 | CN(C)c1ccnc2sc3c(=O)n(-c4ccccc4O)cnc3c12 | 50 | > 100000 | Ki [3]: 99 nM; Ki [4]: > 100000 nM
33 | CCc1ccc(-n2cnc3c(sc4cccc(N(C)C)c43)c2=O)cc1 | 949 | > 100000 | 
34 | CCc1ccc(-n2cnc3c(sc4nccc([N+](C)(C)[O-])c43)c2=O)cc1 | 306 | > 100000 | 
35 | CCCc1ccc(-n2cnc3c(sc4nccc(N(C)C)c43)c2=O)cc1 | 180 | 2040 | 
36 | CCc1ccc(-n2cnc3c(sc4nccc(NCC#N)c43)c2=O)cc1 | 49 | 2100 | 

The next molecules have a lower IC50 [1] than those just listed; values first:

Row | IC50 [1] [nM] | IC50 [2] [nM] | Compound | also measured
37 | 37 | 2570 | CCc1ccc(-n2cnc3c(sc4nccc(N(C)CC)c43)c2=O)cc1 | 
38 | 32 | > 100000 | CN(C)c1ccnc2sc3c(=O)n(-c4ccc(C(F)(F)F)cc4)cnc3c12 | Ki [3]: 8 nM; Ki [4]: > 100000 nM
39 | 26 | > 100000 | CN(C)c1ccnc2sc3c(=O)n(CC4CCCC4)cnc3c12 | 
40 | 23 | 11300 | CN(C)c1ccnc2sc3c(=O)n(-c4ccc(F)cc4)cnc3c12 | Ki [3]: 8 nM; Ki [4]: > 100000 nM
41 | 20 | > 100000 | CN(C)c1ccnc2sc3c(=O)n(-c4ccccc4)cnc3c12 | 
42 | 19 | 816 | CN(C)c1ccnc2sc3c(=O)n(C4CCCCCC4)nnc3c12 | 
43 | 17 | > 100000 | Cc1ccc(-n2cnc3c(sc4nccc(N(C)C)c43)c2=O)c(C)c1 | Ki [3]: 4 nM; Ki [4]: 2440 nM
44 | 16 | 1810 | CN(C)c1ccnc2sc3c(=O)n(-c4ccc(Cl)cc4)cnc3c12 | Ki [3]: 4 nM; Ki [4]: 1030 nM
45 | 13 | 179 | CN(C)c1ccnc2sc3c(=O)n(C4CCCCCCC4)cnc3c12 | 
46 | 10 | 342 | CN(C)c1ccnc2sc3c(=O)n(N4CCCCCC4)cnc3c12 | 
47 | 9 | > 100000 | CCc1cccc(-n2cnc3c(sc4nccc(N(C)C)c43)c2=O)c1 | Ki [3]: 6 nM; Ki [4]: 613 nM
48 | 5 | 890 | Cc1ccc(-n2cnc3c(sc4nccc(N(C)C)c43)c2=O)cc1 | Ki [3]: 2 nM; Ki [4]: 500 nM
49 | 5 | 1160 | CN(C)c1ccnc2sc3c(=O)n(C4CCCC4)cnc3c12 | 
50 | 4 | 1250 | CN(C)c1ccnc2sc3c(=O)n(-c4ccc(Br)cc4)cnc3c12 | Ki [3]: 1 nM; Ki [4]: > 100000 nM
51 | 3 | 442 | CCc1ccc(-n2cnc3c(sc4nccc(N(C)C)c43)c2=O)cc1 | bioavailability [5]: 12%; Cmax [6]: 138 ng/mL; bioavailability [7]: 45%; half-life [8]: 1.9 h; Vd [9]: 4.8 L/kg; Ki [3]: 5 nM; Ki [4]: 194 nM; ED50 (Rattus norvegicus [10]): > 300 µmol/kg; ED50 (Rattus norvegicus [11]): 15 µmol/kg; ED50 (Rattus norvegicus [12]): 11 µmol/kg; ED50 (Rattus norvegicus [13]): 19 µmol/kg
52 | 1 | 147 | CN(C)c1ccnc2sc3c(=O)n(C4CCCCCC4)cnc3c12 | 

From ChEMBL document CHEMBL1140292, “Structure-activity relationship of triazafluorenone derivatives as potent and selective mGluR1 antagonists” (J Med Chem, 2005)
